# Source: PubChem BioAssay
# The list is not random: actives were taken first. Their share in the collection is about 9%.
# AP complement: orthogonal test for alternative complement pathway inhibitors; Human serum alternative complement pathway, LPS-coated ELISA, C3 deposition; tested in compound mixtures; inhibition, % at 5 µM; 0.08% of 62,000 active;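 active = inhibition above 30% in each of the two pooled mixtures holding the compound, so the lower value exceeds 30%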
#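 Test system: human serum complement alternative pathway, C3 deposition onto LPS / Medium: Mg2+-EGTA GVB++ buffer containing human serum at 1:15 dilution / Probe or stimulus: Plate-bound LPS / Times: 1 h at 37 °C / Signal: ELISA with HRP anti-human C3 antibody, TMB substrate, absorbance 450 nm / Measure: percent inhibition / Repeats: two pool placements per compound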
# M1 antagonist: blocks the rat M1 muscarinic receptor response to acetylcholine | P08482 | CHO-M1 cells, Fluo-4 calcium, ACh EC80 antagonist mode; active compounds read low | B-score at 10 µM | 3.4% of 64,000 active;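 active = calcium fluorescence response, raw or row-and-column corrected B-score, differing from the plate sample mean either way at a set confidence level, mostly lower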
# Target sequence (P08482 whole entry, looked up): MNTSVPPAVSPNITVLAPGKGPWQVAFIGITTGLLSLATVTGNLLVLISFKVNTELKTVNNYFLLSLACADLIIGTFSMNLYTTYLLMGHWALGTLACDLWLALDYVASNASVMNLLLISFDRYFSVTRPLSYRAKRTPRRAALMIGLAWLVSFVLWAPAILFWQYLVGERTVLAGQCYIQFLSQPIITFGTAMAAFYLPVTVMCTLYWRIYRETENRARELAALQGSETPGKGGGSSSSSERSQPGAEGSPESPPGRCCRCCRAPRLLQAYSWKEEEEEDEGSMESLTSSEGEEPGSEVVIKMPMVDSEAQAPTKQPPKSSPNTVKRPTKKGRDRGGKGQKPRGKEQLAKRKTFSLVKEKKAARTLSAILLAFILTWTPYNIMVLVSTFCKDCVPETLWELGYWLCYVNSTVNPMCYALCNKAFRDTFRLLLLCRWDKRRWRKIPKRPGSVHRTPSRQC
# D1 mod: D1 dopamine receptor (human) allosteric modulation; HEK293 D1, CRE-luciferase, dopamine EC30 potentiation; actives deviate in either direction; B-score at 10 µM; 5.9% of 58,000 active;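 active = luminescence count or its row- and column-corrected plate score outside the 99.7% band of the plate's sample wells, on either side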
# mHtt clearance: compounds clearing mutant huntingtin protein; HeLa Exon1htt(103Q)mCFP, aggregate imaging; zero = plate's median compound well; 0.42% of 47,000 active; inhibition, % at 1.5 µM;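 active = inhibition of aggregate fluorescence above about 70%, also judged a hit by eye on the cell image, limit read from the data, passing the limit was not always enough; inconclusive = no rule stated for this call; inactive = not judged a hit on image review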;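 also: cells exposed to compound for three days before fixation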
# M1 agonist: agonists of M1 muscarinic receptor. AID 626. B-score at 10 µM. CHO-M1 cells, Fluo-4 calcium fluorescence, agonist mode; active compounds read high. 3% of 64,000 active;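 active = fluorescence rise, raw or as B-score row- and column-corrected plate score, outside the 99.7% band of its plate's samples, either direction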
# M1 ag confirm: rat M1 muscarinic agonism, confirmation | shares compounds with M1 agonist | CHO-M1 cells, Fluo-4 calcium fluorescence, agonist mode; actives lie on both sides | fluorescence change (max-min) at 10 µM | 19% of 1,700 active | AID 1488;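 active = fluorescence change differs from the solvent-only DMSO control mean at a set confidence level in both duplicate runs; inconclusive = differs from solvent-only control mean in just one of two runs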;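 also: an EC20 dose of acetylcholine follows compound addition during the same imaging run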
# M4 agonist ctr: counter-screen for M1 agonists: activity at rat M4 receptor. fluorescence change (max-min) at 10 µM. 9% of 1,700 active. shares compounds with M1 agonist. CHO M4/Gqi5 cells, Fluo-4 calcium fluorescence, agonist mode; actives lie on both sides;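 active = fluorescence change differing from the plate's solvent-only control wells at 99.7% confidence in both duplicates, whether higher or lower; inconclusive = differs from solvent controls in only one of two duplicates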
# A number is an active result; n = inactive; u = inconclusive; x = no result shown.
SMILES,AP complement,M1 antagonist,D1 mod,mHtt clearance,M1 agonist,M1 ag confirm,M4 agonist ctr
CCOc1cc(C(=O)Nc2ccc(N3CCN(S(C)(=O)=O)CC3)cc2)cc(OCC)c1OCC,n,n,n,n,n,x,x
CC1(C)CC(=O)C=C(Nc2ccccc2F)C1,n,n,n,x,n,x,x
N#C/C(=C\c1ccc(O)c(O)c1)S(=O)(=O)c1ccccc1,n,n,n,n,22,n,n
COCCn1c(=S)[nH]c2ccc(N(C)C)cc2c1=O,n,n,n,n,6.26,n,n
Cc1noc(C)c1CSc1nc2ccccc2c(=O)n1-c1ccc(Cl)cc1,x,x,x,n,x,x,x
Cc1nc(C)n(C(C)CC(=O)O)n1 (centres undefined),n,n,n,x,n,x,x
CCCC(OC(=O)CC1Sc2ccccc2NC1=O)C(=O)NCc1ccco1 (centres undefined),n,n,x,x,2.49,n,n
Cc1ccc(-n2c(C)nc3c(cnn3-c3ccc(F)cc3)c2=O)cc1C,n,n,n,n,3.54,n,u
CCc1nc(NCc2ccccn2)c2oc3ccccc3c2n1,n,n,x,x,4.18,-23.7,u
O=[n+]1c2c(n([O-])c3cc(F)c(N4CCCC4)cc31)CCC2,n,n,n,n,92,632,549
CCOC(=O)C1CCN(C(=O)C2CC(=O)N(c3ccc(C)cc3)C2)CC1 (centres undefined),n,n,n,n,n,x,x
Cc1cccc(-c2nc(CSCC(=O)N3CCN(c4ccccn4)CC3)c(C)o2)c1,x,-3.7,n,n,3.8,n,u
CCOc1ccccc1OCC(=O)Nc1nnc(COC)s1,n,n,n,n,n,x,x
O=C(CSC1=NCCS1)Nc1ccnc2ccccc12,n,n,n,x,4.23,n,u
c1cc(-c2nc3cc(Oc4ccc5oc(-c6ccncc6)nc5c4)ccc3o2)ccn1,n,n,n,x,n,x,x
COc1cc(C(=O)N2CCCc3ccccc32)cc(OC)c1OC,x,x,x,n,x,x,x
COc1cccc(NC(=O)N2CCCC2C(=O)NC2CC2)c1 (centres undefined),n,n,n,n,n,x,x
COc1ccc(-n2c(Cc3cc(=O)[nH]c(=O)[nH]3)nnc2SCC(=O)N2CCCC2)cc1,n,n,n,n,3.5,n,n
COC(=O)COC(=O)c1ccc(Oc2nc(OC)nc(N(C)C)n2)cc1,n,n,n,n,n,x,x
COC(=O)c1ccc(-c2ccco2)n1Cc1nc(-c2ccc(OC)c(OC)c2)oc1C,n,n,n,x,1.8,n,n
COC(=O)c1cc(Br)c(=O)n(Cc2cccnc2)c1,n,n,n,n,n,x,x
Cc1cc(=O)oc2ccc(OC(=O)c3cccc(S(=O)(=O)N4CCOCC4)c3)cc12,n,n,n,n,4.8,u,n
CCOc1cccc(C(=O)Nc2cccc(-c3nc4ncccc4o3)c2C)c1,n,n,n,x,4.2,u,-80
CCOC(=O)c1ccc(-n2c(=O)[nH]c3ccccc3c2=O)cc1,n,n,n,x,-1.99,u,n
Cn1cccc1C(C(=O)NC1CCCCC1)N(C(=O)Cc1cccs1)c1ccc2c(c1)OCCO2 (centres undefined),n,x,x,x,x,x,x
SMILES,AP complement,M1 antagonist,D1 mod,mHtt clearance,M1 agonist,M1 ag confirm,M4 agonist ctr
CCOC(=O)c1ccc(NC(=O)CSc2nnc(Cn3c(=O)sc4ccccc43)n2C)cc1,n,n,x,x,2.3,n,n
c1ccc(N2CCN(c3nnc(Cc4cccnc4)c4ccccc34)CC2)nc1,n,n,x,n,3.6,n,u
Cc1ccccc1S(=O)(=O)Nc1nc2ccccc2nc1N1CCOCC1,n,n,n,x,n,x,x
CCOc1ccc(N2CC(C(=O)OC)CC2=O)cc1 (centres undefined),n,n,n,n,n,x,x
Cc1ccc(NC(=O)CSc2nnc(-c3ccncc3)n2N)cc1C,n,n,n,n,n,x,x
O=C(CCC1CCCCC1)N1CCN(Cc2ccc3c(c2)OCO3)CC1,n,n,n,x,6.1,n,u
COc1c2c(nc3occc13)C(CCC(C)(C)O)(OC)C(O)CC2 (centres undefined),x,n,n,n,n,x,x
CCc1[nH]nc2c1C(c1cccnc1)C(C#N)=C(N)O2 (centres undefined),n,n,n,n,n,x,x
Cc1ccc(C)c(/C(O)=C2\C(=O)C(=O)N(CCCN(C)C)C2c2cccnc2)c1 (centres undefined),n,n,n,x,n,x,x
CC1CN(c2nc3ccccc3nc2C(C#N)C(=O)OC2CCCCC2)CC(C)O1 (centres undefined),n,n,n,n,38,u,n
CCC(Oc1ccccc1)C(=O)Nc1ccc(S(=O)(=O)NCC2CCCO2)cc1 (centres undefined),n,n,n,n,-2.2,n,n
COc1cc(NC(=O)C2CC(=O)NC3=C2C(=O)CC(C)(C)C3)c(OC)cc1Cl (centres undefined),n,n,x,x,15.8,n,n
COc1ccc(S(=O)(=O)N2CCN(C3CCCCCCC3)CC2)cc1,n,n,n,x,n,x,x
CC1=C(C(=O)Nc2ccccc2Cl)C(c2ccc(N(C)C)cc2)NC(=O)N1 (centres undefined),n,n,n,n,n,x,x
Cn1cnnc1SCNC(=O)C(F)(F)F,n,n,n,n,n,x,x
O=C(Nc1cccc(-c2nc3ncccc3o2)c1)c1cc2ccccc2o1,x,n,n,x,6,n,u
CCCOC(=O)CSc1nc(N)c(C#N)c(-c2ccco2)c1C#N,x,x,x,n,x,x,x
O=C1CC(O)(C(F)(F)F)Oc2c1ccc1ccccc21 (centres undefined),n,n,n,x,n,x,x
COC(=O)c1ccccc1NC(=O)COC(=O)c1ccc(C)c(NC(=O)c2ccco2)c1,n,n,n,n,5.32,n,u
Cc1ccc(-c2nc(CSCC(=O)N3CCCC3)c(C)o2)cc1,x,n,n,x,n,x,x
CCN1CCN(c2cc(C)c3cc(NC(=O)c4ccc(Br)o4)ccc3n2)CC1,n,-4.38,-2.53,n,3.02,n,n
Cc1cccc(N2CCN(C(=O)Cn3sc4nc(C)cc(C)c4c3=O)CC2C)c1 (centres undefined),n,n,n,n,5.3,-24,-67
CCOC(=O)c1oc2ccccc2c1CSc1nnnn1-c1ccc(C)cc1,n,n,n,n,n,x,x
Cn1c(=O)n(CCC(=O)O)c2ccccc21,n,n,n,n,n,x,x
CCN1CCc2c(sc(N)c2C#N)C1,n,n,n,n,12,n,n
Cn1cc(C(=O)c2ccc(F)cc2)cc1-c1nc2ccccc2n1C,n,n,n,n,3.2,n,u
Cc1ccsc1-c1nc(CSCC(=O)N2CCN(c3ccccc3)CC2)c(C)o1,n,-2.5,n,x,5,-39,u
